Screening results: PubChem, Johns Hopkins Ion Channel Center
Hits are enriched below; roughly 3.5% of the tested compounds scored in any of these assays.
MrgX1 allo act: allosterically activates human MrgX1 receptor signaling | Q96LB2 | MrgX1-HEK293, Fluo-4 calcium flux, FDSS; stronger effect = higher value | B-score at 10 µM | actives 0.63% (n = 310,000) | AID 588675;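 active = plate-corrected calcium response at least 3 library SD above typical, normal starting fluorescence, not activating the receptor alone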;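 note: compound read alongside a low EC10 to EC30 dose of BAM8-22 agonist; peak minus trough fluorescence over baseline measured at the second addition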
Target sequence (Q96LB2 whole entry, looked up): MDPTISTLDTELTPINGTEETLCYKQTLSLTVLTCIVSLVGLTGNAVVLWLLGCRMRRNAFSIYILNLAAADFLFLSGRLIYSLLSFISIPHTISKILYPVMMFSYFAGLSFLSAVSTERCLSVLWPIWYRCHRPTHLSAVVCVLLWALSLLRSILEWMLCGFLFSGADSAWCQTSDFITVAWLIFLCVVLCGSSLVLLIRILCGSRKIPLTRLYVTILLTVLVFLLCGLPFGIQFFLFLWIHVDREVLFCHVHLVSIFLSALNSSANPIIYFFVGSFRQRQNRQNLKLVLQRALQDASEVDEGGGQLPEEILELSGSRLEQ
RGS4 act: RGS4 potentiation or activation. B-score at 10 µM. actives 0.92% (n = 310,000). AID 463111. HEK293 M3R/inducible RGS4, carbachol calcium flux Fluo4; stronger effect = lower value;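 active = B-score of the integrated calcium signal more than 4 SD below the library mean, with starting fluorescence not abnormally high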;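 note: negative B-score means reduced calcium response which marks RGS4 activation or potentiation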
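Material: Inducible-RGS4 HEK293 cells carrying M3 receptor; also added: carbachol at ECmax as muscarinic agonist stimulus; incubation: compound preincubation 20 min at room temperature before agonist; signal: Fluo4-AM (2 µM) calcium-flux fluorescence, kinetic read; measure: integrated calcium ratio converted to B score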
MrgX1 agonist: human MrgX1 receptor agonism, primary screen | Q96LB2 | MrgX1-HEK293 cells, Fluo-4 calcium fluorescence, agonist mode; stronger effect = higher value | B-score at 10 µM | actives 0.44% (n = 310,000) | AID 588627;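 active = calcium response B-score plate-corrected fluorescence ratio at least 3 library SD, with starting fluorescence B-score inside 5 SD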
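Material: HEK293 cells stably expressing human MrgX1 receptor | Quantity: 15,000 cells per well | Times: Cells plated overnight, dye loaded 0.5 h 37 °C, 0.5 h room temperature | Measured by: Kinetic Fluo-4 NW fluorescence of intracellular calcium | Control set: Positive and negative controls per plate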
RGS4 inh: human RGS4 inhibition; P49798; HEK293 M3R/RGS4 inducible, Fluo-4 calcium flux; stronger effect = higher value; triggered by carbachol at its EC20; B-score at 10 µM; actives 0.45% (n = 310,000);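 active = B-score, a plate-corrected calcium signal, over three deviations above library mean, with baseline fluorescence within five deviations of library mean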;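 note: RGS4 expression induced by doxycycline in cells with stable M3 receptor; B-score is computed from the integrated fluorescence ratio over baseline after carbachol; higher B-score means a larger calcium signal and so more RGS4 inhibition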
Target sequence (P49798 whole entry, looked up): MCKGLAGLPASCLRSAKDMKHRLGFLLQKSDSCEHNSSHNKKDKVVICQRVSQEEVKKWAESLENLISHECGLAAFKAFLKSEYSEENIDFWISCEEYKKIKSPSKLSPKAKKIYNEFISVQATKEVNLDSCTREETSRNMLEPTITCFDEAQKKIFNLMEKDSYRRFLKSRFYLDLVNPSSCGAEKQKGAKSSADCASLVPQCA
MrgX1 antagonist: human MrgX1 receptor antagonism, primary screen | B-score at 10 µM | MRGX1-HEK293 calcium flux, Fluo-4, BAM8-22 antagonism; stronger effect = lower value | AID 588676 | actives 1.3% (n = 310,000);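 active = calcium-response B-score plate-corrected more than 3 library SD below zero, starting fluorescence within 5 deviations, no agonist response on first addition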;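 note: peak minus trough fluorescence over baseline after final BAM8-22 challenge near maximal dose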
RGS4 inh valid: RGS4 inhibitor validation; shares compounds with RGS4 inh; HEK293 M3R/RGS4, carbachol calcium Fluo-4 fluorescence; carbachol added at its EC20; 0 = buffer wells, 100 = carbachol control; calcium response, % at 10 µM; actives 65% (n = 1,700);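 active = duplicate-averaged calcium response above the buffer-only control mean plus 5 SD of those controls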;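 note: integrated fluorescence ratio F max minus min over baseline F0; higher response in RGS4-induced cells means RGS4 inhibition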
RGS4 uninduced: counter-screen for RGS4 inhibitors: effect in non-induced cells | shares compounds with RGS4 inh | HEK293 M3R non-induced, carbachol calcium Fluo-4; submaximal (EC20) carbachol stimulus; buffer wells 0%, carbachol control wells 100% | activity (percent), % at 10 µM | actives 20% (n = 1,900) | AID 493000; call rule not given here;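 note: RGS4 induction absent so cells express M3R without RGS4; higher means more calcium signal and flags a non-specific hit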
M3R basal Ca ctr: second counter-screen for RGS4 inhibitors: non-induced cells without carbachol. HEK293 M3R/RGS4 non-induced, Fluo-4 calcium, no carbachol; normalised: buffer wells 0%, carbachol wells 100%. shares compounds with RGS4 inh. actives 22% (n = 1,900). AID 493001. calcium response (agonist-mode artifact), % at 10 µM;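 active = duplicate-averaged calcium rise in uninduced cells above buffer wells' mean plus 5 SD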
Numbers stand for hits; i = inactive; nt = not tested or not shown.

SMILES | MrgX1 allo act | RGS4 act | MrgX1 agonist | RGS4 inh | MrgX1 antagonist | RGS4 inh valid | RGS4 uninduced | M3R basal Ca ctr
CCNC(=O)C1OC(n2cnc3c(N)ncnc32)C(O)C1O (stereo unspecified) | i | i | 30 | 15.2 | i | 48.5% | 71.5% | i
CN1C(=O)NC(=O)/C(=C/c2ccc([N+](=O)[O-])s2)C1=O | i | i | i | 7.21 | i | 14.5% | i | i
CNC(=O)OCCc1n(C)cc[n+]1C | i | i | i | i | i | nt | nt | nt
Cc1ccc(N2C(=O)NC(=O)/C(=C/C=C/c3ccco3)C2=O)cc1 | i | i | i | i | i | i | i | 16.0%
O=C(N/N=C/c1c(O)n(CCc2ccccc2)c(=O)[nH]c1=O)c1ccccc1 | i | i | i | i | -5.42 | i | i | 7.5%
Cn1c(O)c(C=NC2CCN(Cc3ccccc3)CC2)c(=O)[nH]c1=O | i | i | i | i | i | nt | nt | nt
O=C(c1ccc2c3c(cccc13)CC2)C1CCCN(CC2CC2)C1 (stereo unspecified) | i | i | i | i | i | nt | nt | nt
O=C1NC(=S)NC(=O)C1=Cc1ccc(Br)s1 | i | i | i | 22.1 | i | 78.0% | i | 18.0%
Cc1cc(C(=O)CS(=O)c2ccc(F)cc2)cc(C)c1OC(=O)N(C)C (stereo unspecified) | i | i | i | i | i | nt | nt | nt
COc1cccc(-n2c(CN3CCN(C)CC3)nc3ccc([N+](=O)[O-])cc3c2=O)c1 | i | i | i | i | i | nt | nt | nt
CC12CN3CN(C1)CC(C)(C3)C2=NO | i | i | i | 5.2 | i | i | i | i
Cc1ccc(N2C(=O)NC(=O)/C(=C/c3cnn(-c4ccc(C)cc4)c3)C2=O)cc1 | i | i | i | 4.76 | i | 10.0% | i | i
CN1CCc2cc(O)cc3c2[C@H]1Cc1ccc(O)c(O)c1-3 | i | i | i | 7.31 | i | 30.5% | i | i
Cc1cccc(-n2c(O)c(/C=C3/C(c4ccccc4)=Nc4ccccc43)c(=O)[nH]c2=O)c1 | i | i | 47.1 | i | i | nt | i | 29.0%
CN1CCN(C(=O)COc2ccc(N(C)S(=O)(=O)c3ccc(F)cc3)cc2)CC1 | i | i | i | i | i | nt | nt | nt
O=C1NC(=O)N(Cc2ccc(F)cc2)C(=O)/C1=C\C=C\c1ccco1 | 8.26 | i | i | 12.2 | i | 10.5% | i | 12.5%
Oc1c(Cl)c(Cl)c(Cl)c(Cl)c1Cl | i | i | i | i | i | nt | nt | nt
CN(C)c1cc[n+](CC(O)C[n+]2ccc(N(C)C)cc2)cc1 | i | i | i | i | i | nt | nt | nt
C/C(=N\N(C)c1ccccc1)c1c(O)[nH]c(=O)[nH]c1=O | i | i | i | i | i | nt | nt | nt
Cc1ncc([N+](=O)[O-])n1CCOC(N)=O | i | i | i | i | i | nt | nt | nt
Cn1cccc1/C=C1/C(=O)NC(=S)N(Cc2ccc(F)cc2)C1=O | 7.05 | i | i | 7.22 | i | i | i | i
O=c1oc2ccccc2c(O)c1[C@H]1c2ccc(O)cc2Oc2c1c(=O)oc1ccccc21 | i | i | i | 11.2 | i | 58.5% | 35.0% | i
O=C1NC(=S)N(c2ccccc2F)C(=O)/C1=C\c1cccs1 | i | i | i | 9.49 | i | 33.5% | i | i
Cc1c(C(c2ccc(Br)cc2)c2c(O)c3ccccc3oc2=O)c(=O)n(-c2ccccc2)n1C (stereo unspecified) | i | i | i | i | i | nt | nt | nt
Fc1ccccc1CNC1CN2CCC1CC2 (stereo unspecified) | i | i | i | i | i | nt | nt | nt
CCOc1cc2c(cc1OCC)-n1cccc1C(c1ccc(C)cc1C)NC2 (stereo unspecified) | i | i | i | i | i | nt | nt | nt
O=c1[nH]c(O)c(/C=C2\C=NN=C2c2ccccc2)c(=O)[nH]1 | i | i | i | i | i | nt | nt | nt
CCOP(=O)(Cc1cc(C(C)=O)c(C)o1)OCC | i | i | i | i | i | nt | nt | nt
COc1ccc(-n2c(O)c(/C=C3\C=Nc4ccc(Br)cc43)c(=O)[nH]c2=O)c(OC)c1 | i | i | i | 26.1 | i | 55.0% | i | 326.5%
